Measurements taken from ChEMBL document CHEMBL1122185, “Tricyclics with analgesic and antidepressant activity. 2. [[(Alkylamino)ethyl]thio]dibenzo[b,f]thiepins and 10,11-dihydro derivatives” (1982).
“And” between values parts separate entries of the source, which are not always exact repeats. Identical values can stand only once.

Experiments:
Format in all cases: functional
Mus musculus [1] = experiment: Antidepressant activity was determined to prevent tetrabenazine-induced ptosis(TBZ) after intraperitoneal administration in mice; conditions: ip
In short: (§1)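 Mouse model measuring prevention of tetrabenazine-induced ptosis, with dosing orally or intraperitoneally. The vehicle was distilled water with a few drops of Tween 80. ED50 values were calculated by linear-regression analysis, with 95% confidence limits in parentheses.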

Mus musculus [2] = experiment: Analgesic activity was determined for inhibition of phenyl-p-quinone-induced writhing (PQW) after subcutaneous administration in mice; conditions: for ED50: sc
In short: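 Mice were given phenyl-p-quinone to induce writhing, and inhibition of writhing was scored after subcutaneous dosing. The vehicle was distilled water with a few drops of Tween 80. ED50 was obtained by linear regression with 95% confidence limits.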

Mus musculus [3] = experiment: Antidepressant activity was determined to prevent tetrabenazine-induced ptosis(TBZ) after oral administration in mice; in short: as §1
Rattus norvegicus [4] = experiment: Antidepressant activity was determined for potentiation of head twitching induced by 5-hydroxytryptophan-(5-HTP) after intraperitoneal administration in pargyline-pretreated rats; conditions: ip
In short: (§2)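 In pargyline-pretreated rats, potentiation of 5-hydroxytryptophan-induced head twitching (stereotypy) was measured after intraperitoneal dosing. The vehicle was distilled water plus a few drops of Tween 80. ED50 was derived by linear regression with 95% confidence limits.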

Mus musculus [5] = experiment: Analgesic activity was determined for delay in response to noxious heat stimuli after intraperitoneal administration in mice, in tail flick assay
In short: (§3)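 D'Amour-Smith tail-flick method in mice: delay in response to a noxious heat stimulus. Compounds were given in a vehicle of distilled water with a few drops of Tween 80. ED50 was calculated by linear-regression analysis with 95% confidence limits.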

Mus musculus [6] = experiment: Analgesic activity was determined for delay in response to noxious heat stimuli after subcutaneous administration in mice, in tail flick assay; conditions: for ED50: sc; in short: as §3
Mus musculus [7] = experiment: Antidepressant activity was determined to prevent tetrabenazine-induced ptosis(TBZ) after oral administration in mice.(value in parentheses indicates 95% confidence limits).; in short: as §1
Rattus norvegicus [8] = experiment: Antidepressant activity was determined for potentiation of head twitching induced by 5-hydroxytryptophan-(5-HTP) after intraperitoneal administration in pargyline-pretreated rats,; conditions: ip; in short: as §2
[9] = Mus musculus, po, read-out: ED50

`CNCCSC1Cc2ccccc2Sc2ccc(F)cc21` (stereo unspecified) gave an ED50 (Mus musculus [1]) of 0.28 mg/kg, an ED50 (Mus musculus [2]) of 2.9 mg/kg and an ED50 (Mus musculus [3]; [9]) of 1.5 mg/kg. For the same molecule, the ED50 (Rattus norvegicus [4]) was 8.1 mg/kg and the Inhibition (Mus musculus [5]) was 60%.

`CN(C)CCSC1=Cc2ccccc2Sc2ccc(F)cc21` was tested, and the ED50 (Mus musculus [2]) was over 10 mg/kg, the ED50 (Mus musculus [6]) was over 25 mg/kg and the ED50 (Rattus norvegicus [4]) was over 10 mg/kg. For the same molecule, the ED50 (Mus musculus [7]) was 3.6 mg/kg.

With `CNCCSC1=Cc2ccccc2Sc2ccc(O)cc21` the ED50 (Mus musculus [2]) was over 10 mg/kg, the ED50 (Mus musculus [3]; [9]) was 2 mg/kg and the ED50 (Mus musculus [6]) was over 25 mg/kg. It also gave an ED50 (Rattus norvegicus [4]) of over 10 mg/kg.

`CN(C)CCSC1=Cc2ccccc2Sc2ccc(Cl)cc21` gave an ED50 (Mus musculus [2]) of 14.6 mg/kg, an ED50 (Mus musculus [3]; [9]) of 3.7 mg/kg and an ED50 (Mus musculus [6]) of over 25 mg/kg. The ED50 (Rattus norvegicus [4]) was over 10 mg/kg.

`CN(C)CCSC1Cc2ccccc2Sc2ccccc21` (stereo unspecified) showed an ED50 (Mus musculus [2]) of 3.3 mg/kg, an Inhibition (Mus musculus [3]) of 60% and an Inhibition (Mus musculus [6]) of 60%. For the same molecule, the ED50 (Rattus norvegicus [4]) was over 10 mg/kg.

`CNCCSC1=Cc2ccccc2Sc2ccc(Cl)cc21` showed an ED50 (Mus musculus [2]) of 12.5 mg/kg, an ED50 (Mus musculus [6]) of over 25 mg/kg and an ED50 (Rattus norvegicus [4]) of over 10 mg/kg.

In the case of `CN(C)CCSC1Cc2ccccc2Sc2ccc(F)cc21` (stereo unspecified), the ED50 (Rattus norvegicus [8]) is reported as over 10 mg/kg, the ED50 (Mus musculus [2]) is reported as 9 mg/kg and the ED50 (Mus musculus [3]) is reported as 0.91 mg/kg. It also gave an ED50 (Mus musculus [3]; [9]) of 1.2 mg/kg and an ED50 (Mus musculus [6]) of over 25 mg/kg.

Work on `CNCCSC1Cc2ccccc2Sc2ccccc21` (stereo unspecified) yielded an ED50 (Mus musculus [2]) of 4.2 mg/kg, an ED50 (Mus musculus [3]; [9]) of 8 mg/kg and an Inhibition (Mus musculus [6]) of 60%. It also gave an ED50 (Rattus norvegicus [4]) of over 10 mg/kg.

With `CN(C)CCSC1Cc2ccccc2Sc2ccc(Cl)cc21` (stereo unspecified) the ED50 (Mus musculus [2]) was over 10 mg/kg, the ED50 (Mus musculus [6]) was over 25 mg/kg and the ED50 (Rattus norvegicus [4]) was over 10 mg/kg.

With `CNCCSC1=Cc2ccccc2Sc2ccc(F)cc21` the ED50 (Mus musculus [2]) was 8.9 mg/kg, the ED50 (Mus musculus [3]; [9]) was 5.2 mg/kg and the Inhibition (Mus musculus [6]) was 50%. It also gave an ED50 (Rattus norvegicus [4]) of over 10 mg/kg.

`CNCCSC1Cc2ccccc2Sc2ccc(Cl)cc21` (stereo unspecified) was tested, and the ED50 (Mus musculus [2]) was 4.4 mg/kg, the ED50 (Rattus norvegicus [4]) was 50 mg/kg and the ED50 (Mus musculus [5]; ip) was 63.6 mg/kg.

For `CN(C)CCSC1=Cc2ccccc2Sc2ccccc21`, the Inhibition (Mus musculus [2]) was 64%, the ED50 (Mus musculus [3]; [9]) was over 20 mg/kg and the ED50 (Mus musculus [6]) was over 25 mg/kg. The ED50 (Rattus norvegicus [4]) was over 10 mg/kg.

`CNCCSC1=Cc2ccccc2Sc2ccccc21` was tested, and the ED50 (Mus musculus [6]) was over 25 mg/kg, the ED50 (Rattus norvegicus [4]) was over 10 mg/kg and the ED50 (Mus musculus [7]) was 23.9 mg/kg.

In the case of `CC(C)=CCN1CC[C@]2(C)c3cc(O)ccc3C[C@H]1[C@H]2C` [(+)-PENTAZOCINE], the ED50 (Mus musculus [2]) is reported as 2.4 mg/kg and the ED50 (Mus musculus [6]) is reported as 14.6 mg/kg.

`CN(C)CCCN1c2ccccc2CCc2ccccc21` [IMIPRAMINE] was tested, and the ED50 (Mus musculus [2]) was 10.7 mg/kg, the ED50 (Mus musculus [3]) was 2.8 mg/kg and 1.3 mg/kg and the ED50 (Mus musculus [6]) was over 25 mg/kg. For the same molecule, the ED50 (Rattus norvegicus [4]) was over 10 mg/kg.
